Results from ChEMBL document CHEMBL1123220, “Structure-activity studies of 16-methoxy-16-methyl prostaglandins” (1986).

Tests used:
Cricetinae gen. sp. [1] = assay: (§1) Antifertility activity was determined in hamsters (two to six dose levels, 6-18 animals per group) treated subcutaneously (sc) from day 4 to day 6 of gestation.; format: functional, Mesocricetus auratus
Method in brief: (§2)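 Syrian Golden hamsters dosed sc on three consecutive days, gestation days 4 to 6. Two to six dose levels, 6–18 animals per group. Animals killed on day 10 of gestation, and implantation sites and live fetuses counted.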

Mus musculus = assay: Compound was evaluated for diarrheal effect in mice (po administration); format: functional
Method in brief: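 Mice fasted 24 h, then given logarithmically graded oral doses of 100–4000 μg/kg. Animals caged singly on blotting paper for 1 h, and stool dampness spots scored on a 0–4 scale. ED50 calculated by the Miller–Tainter method.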

Rattus norvegicus [2] = assay: Compound was evaluated for antisecretion activity using stomach perfusion test in the anesthetized rat (iv administration); format: functional; conditions: read-out: ID50 (the source's name)
Cricetinae gen. sp. [3] = assay: Antifertility activity was determined in hamsters (two to six dose levels, 6-18 animals per group) treated subcutaneously (sc) from day 4 to day 6 of gestation; format: functional, Mesocricetus auratus; method in brief: as §2
Rattus norvegicus [4] = assay: Compound was evaluated for antisecretion activity using stomach perfusion test in the anesthetized rat (iv administration); At the dose of 500 ug/kg, some animals died; format: functional; conditions: read-out: ID50 (the source's name)
Cricetinae gen. sp. [5] = assay: as §1; format: functional, Cricetulus griseus; method in brief: as §2
Rattus norvegicus [6] = assay: Compound was evaluated for antisecretion activity using stomach perfusion test in the anesthetized rat (iv administration) in experiment 2; format: functional; conditions: read-out: ID50 (the source's name)
Method in brief: (§3)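 Stomach perfusion in anesthetized rats. Gastric hypersecretion driven by continuous iv histamine infusion at 1.5 mg/kg per hour. Compound given iv. ID50 read from a plot of response, as percent of control, against log dose.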

Rattus norvegicus [7] = assay: Compound was evaluated for antisecretion activity using stomach perfusion test in the anesthetized rat (iv administration) in experiment 1; format: functional; conditions: read-out: ID50 (the source's name); method in brief: as §3
[8] = Ratio of ED50 for diarrhea to ID50 (antisecretory activity); format: functional
Rattus norvegicus [9] = assay: Compound was evaluated for antisecretion activity using stomach perfusion test in the anesthetized rat (ig administration); format: functional; conditions: for ED50: Rattus norvegicus, Stomach, po, read-out: ID50 (the source's name)
[10] = Mus musculus, po, read-out: ED50

| Compound | ED50 (Cricetinae gen. sp. [1]) [mg/kg] | ED50 (Mus musculus; [10]) [mg/kg] | ED50 (Rattus norvegicus [2]) [mg/kg] | ED50 (Cricetinae gen. sp. [3]) [mg/kg] | other results |
| --- | --- | --- | --- | --- | --- |
| CCCC[C@](C)(OC)[C@H](O)/C=C/C1[C@H](O)C[C@H](O)[C@@H]1C/C=C\CCCC(=O)OC (some centres not stated) | 1.5 | 1.81 | > 2 | – | – |
| CCCC[C@@](C)(OC)[C@@H](O)/C=C/C1[C@H](O)CC(=O)[C@@H]1CCCCCCC(=O)OC (some centres not stated) | – | > 4 | > 1 | > 2.5 | – |
| CCCCC[C@H](O)/C=C/[C@@H]1[C@@H](C/C=C\CCCC(=O)O)[C@@H](O)C[C@H]1O [DINOPROST] | – | 0.57 | – | – | ED50 (Rattus norvegicus [4]): > 0.3 mg/kg; ED50 (Cricetinae gen. sp. [5]): 0.06 mg/kg |
| CCCC[C@@](C)(OC)[C@@H](O)/C=C/C1[C@H](O)C[C@H](O)[C@@H]1C/C=C\CCCC(=O)OC (some centres not stated) | > 4 | > 4 | > 2 | – | – |
| CCCC[C@](C)(OC)[C@@H](O)/C=C/C1[C@H](O)CC(=O)[C@@H]1C/C=C\CCCC(=O)OC (some centres not stated) | – | 0.912 | 1.5 | > 1 | – |
| CCCC[C@](C)(OC)[C@H](O)/C=C/C1[C@H](O)CC(=O)[C@@H]1C/C=C\CCCC(=O)OC (some centres not stated) | – | 0.479 | 0.5 | > 1 | – |
| CCCC[C@](C)(OC)[C@@H](O)/C=C/C1[C@H](O)CC(=O)[C@@H]1CCCCCCC(=O)OC (stereo in doubt; form 2) | – | – | – | – | ED50 (Rattus norvegicus [6]): 0.3 mg/kg; ED50 (Mus musculus): 0.774 mg/kg; ED50 (Rattus norvegicus [7]): 0.1 mg/kg |
| CCCC[C@](C)(OC)[C@@H](O)/C=C/C1[C@H](O)CC(=O)[C@@H]1CCCCCCC(=O)OC (stereo in doubt; form 1) | – | – | > 3 | > 2.5 | ED50 (Mus musculus): >4 mg/kg |
| CCCCC[C@H](O)/C=C/[C@H]1[C@H](O)CC(=O)[C@@H]1CCCCCCC(=O)O [ALPROSTADIL] | 1.8 | 1.02 | 0.0285 | – | Ratio [8]: 36 |
| CCCC[C@@](C)(OC)[C@H](O)/C=C/C1[C@H](O)C[C@H](O)[C@@H]1C/C=C\CCCC(=O)OC (some centres not stated) | 0.6 | 0.888 | 1.5 | – | – |
| CCCC[C@@H](OC)[C@H](O)/C=C/C1[C@H](O)CC(=O)[C@@H]1C/C=C\CCCC(=O)O (some centres not stated) | – | – | > 0.05 | – | – |
| CCCC[C@@](C)(OC)[C@H](O)/C=C/C1[C@H](O)CC(=O)[C@@H]1C/C=C\CCCC(=O)OC (some centres not stated) | – | 0.757 | 0.0072 | > 1 | Ratio [8]: 105 |
| CCCCC[C@H](O)/C=C/[C@H]1[C@H](O)CC(=O)[C@@H]1C/C=C\CCCC(=O)O [DINOPROSTONE] | 0.7 | 1.5 | 0.026 | – | Ratio [8]: 58; ED50 (Rattus norvegicus [9]): > 0.1 mg/kg |
| CCCC[C@@](C)(OC)[C@@H](O)/C=C/C1[C@H](O)CC(=O)[C@@H]1C/C=C\CCCC(=O)OC (some centres not stated) | – | – | – | > 1 | – |
| CCCCC(OC)[C@H](O)/C=C/C1[C@H](O)CC(=O)[C@@H]1CCCCCCC(=O)O (some centres not stated) | – | – | – | – | ED50 (Rattus norvegicus [9]): > 0.1 mg/kg |
| CCCC[C@](C)(OC)[C@@H](O)/C=C/C1[C@H](O)C[C@H](O)[C@@H]1C/C=C\CCCC(=O)OC (some centres not stated) | > 4 | > 4 | > 4 | – | – |
| CCCC[C@@](C)(OC)[C@H](O)/C=C/C1[C@H](O)CC(=O)[C@@H]1CCCCCCC(=O)OC (some centres not stated) | – | 1.35 | 0.0045 | > 2.5 | Ratio [8]: 300; ID50 (Rattus norvegicus [9]): 0.015 mg/kg; ED50 (Rattus norvegicus [9]): 0.015 mg/kg |
